Results published in ChEMBL document CHEMBL5724801, “EUbOPEN Chemogenomics Library - Multiplex” (2024).
Where “and” joins values, the source holds several entries; their conditions need not be identical. Identical values can stand only once.

Tested on: U2OS
Assay: Multiplex assay against U2OS
Format: toxicity, cell-based
Conditions: human
Summary of the method: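 Imaging took place on a CQ1 microscope at 37°C and 5% CO2 once compound had been added to live cells stained at seeding with Hoechst33342, BioTracker Green Microtubule Cytoskeleton Dye, MitoTracker Red and Annexin V Alexa Fluor 680. CellPathfinder machine-learning gating classed cells as Hoechst high-intensity objects or normal cells, classed normal cells as having healthy, pyknosed or fragmented nuclei, and classed pyknosed cells as mitotic or apoptotic. Tubulin, mitochondrial-mass and membrane-permeability phenotypes are per cents of the healthy-nucleus cells.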

[1] = 12 h, 1 µM, compound concentration 1 uM
[2] = 12 h, 10 µM, compound concentration 10 uM
[3] = 24 h, 1 µM, compound concentration 1 uM
[4] = 24 h, 10 µM, compound concentration 10 uM
[5] = 48 h, 1 µM, compound concentration 1 uM
[6] = 48 h, 10 µM, compound concentration 10 uM

Cc1cc(=O)n(C)c2cc(N3C(=O)CC[C@H](NS(=O)(=O)CC(C)C)[C@H]3c3ccc(Cl)cc3)ccc12
Population Apoptotic (%) [1]: 87% and 63% | Population Fragmented Nuclei (%) [1]: 24% and 21% | Population Healthy Nuclei (%) [1]: 66% and 68% | Population Hoechst High Intensity Objects (%) [1]: 3% and 1% | Population Membrane Permeable-Phenotype (%) [1]: 3% and 2% | Population Mitochondria Different-Phenotype (%) [1]: 1% and 2% | Population Mitotic Cells (%) [1]: 12% and 36% | Population Normal (%) [1]: 96% and 98% | Population Pyknosed Nuclei (%) [1]: 9% and 10% | Population Tubulin-Different-Phenotype (%) [1]: 1% | Total Cell Count [1]: 263 and 110 | Population Apoptotic (%) [2]: 57% | Population Fragmented Nuclei (%) [2]: 21% and 16% | Population Healthy Nuclei (%) [2]: 55% and 60% | Population Hoechst High Intensity Objects (%) [2]: 5% and 3% | Population Membrane Permeable-Phenotype (%) [2]: 63% and 35% | Population Mitochondria Different-Phenotype (%) [2]: 44% and 68% | Population Mitotic Cells (%) [2]: 42% | Population Normal (%) [2]: 94% and 96% | Population Pyknosed Nuclei (%) [2]: 23% | Population Tubulin-Different-Phenotype (%) [2]: 65% and 60% | Total Cell Count [2]: 240 and 83 | Population Apoptotic (%) [3]: 74% and 82% | Population Fragmented Nuclei (%) [3]: 20% and 18% | Population Healthy Nuclei (%) [3]: 68% and 69% | Population Hoechst High Intensity Objects (%) [3]: 3% and 1% | Population Membrane Permeable-Phenotype (%) [3]: 6% and 9% | Population Mitochondria Different-Phenotype (%) [3]: 3% and 2% | Population Mitotic Cells (%) [3]: 25% and 17% | Population Normal (%) [3]: 96% and 98% | Population Pyknosed Nuclei (%) [3]: 11% | Population Tubulin-Different-Phenotype (%) [3]: 4% and 6% | Total Cell Count [3]: 322 and 146 | Population Apoptotic (%) [4]: 71% and 81% | Population Fragmented Nuclei (%) [4]: 20% and 26% | Population Healthy Nuclei (%) [4]: 56% and 62% | Population Hoechst High Intensity Objects (%) [4]: 5% and 2% | Population Membrane Permeable-Phenotype (%) [4]: 25% and 36% | Population Mitochondria Different-Phenotype (%) [4]: 40% and 59% | Population Mitotic Cells (%) [4]: 28% and 18% | Population Normal (%) [4]: 94% and 97% | Population Pyknosed Nuclei (%) [4]: 23% and 10% | Population Tubulin-Different-Phenotype (%) [4]: 28% and 50% | Total Cell Count [4]: 262 and 108 | Population Apoptotic (%) [5]: 77% and 95% | Population Fragmented Nuclei (%) [5]: 14% and 15% | Population Healthy Nuclei (%) [5]: 73% | Population Hoechst High Intensity Objects (%) [5]: 1% | Population Membrane Permeable-Phenotype (%) [5]: 4% and 6% | Population Mitochondria Different-Phenotype (%) [5]: 3% and 5% | Population Normal (%) [5]: 98% | Population Pyknosed Nuclei (%) [5]: 11% and 10% | Population Tubulin-Different-Phenotype (%) [5]: 2% and 4% | Total Cell Count [5]: 508 and 199 | Population Apoptotic (%) [6]: 84% and 71% | Population Fragmented Nuclei (%) [6]: 25% and 21% | Population Healthy Nuclei (%) [6]: 51% and 60% | Population Hoechst High Intensity Objects (%) [6]: 6% and 5% | Population Membrane Permeable-Phenotype (%) [6]: 15% and 30% | Population Mitochondria Different-Phenotype (%) [6]: 15% and 35% | Population Mitotic Cells (%) [6]: 15% and 28% | Population Normal (%) [6]: 93% and 94% | Population Pyknosed Nuclei (%) [6]: 22% and 18% | Population Tubulin-Different-Phenotype (%) [6]: 10% and 23% | Total Cell Count [6]: 331 and 120

C[C@H](NC(=O)CNC(=O)c1cccc(Cl)c1)c1ccccc1
Population Apoptotic (%) [1]: 78% and 71% | Population Fragmented Nuclei (%) [1]: 26% and 20% | Population Healthy Nuclei (%) [1]: 61% and 68% | Population Hoechst High Intensity Objects (%) [1]: 3% | Population Membrane Permeable-Phenotype (%) [1]: 6% and 8% | Population Mitochondria Different-Phenotype (%) [1]: 4% and 2% | Population Mitotic Cells (%) [1]: 21% and 28% | Population Normal (%) [1]: 96% | Population Pyknosed Nuclei (%) [1]: 12% and 11% | Population Tubulin-Different-Phenotype (%) [1]: 2% | Total Cell Count [1]: 242 and 124 | Population Apoptotic (%) [2]: 68% and 66% | Population Fragmented Nuclei (%) [2]: 24% and 13% | Population Healthy Nuclei (%) [2]: 63% and 82% | Population Hoechst High Intensity Objects (%) [2]: 2% and 0% | Population Membrane Permeable-Phenotype (%) [2]: 9% and 2% | Population Mitochondria Different-Phenotype (%) [2]: 3% | Population Mitotic Cells (%) [2]: 31% and 33% | Population Normal (%) [2]: 97% and 100% | Population Pyknosed Nuclei (%) [2]: 11% and 4% | Population Tubulin-Different-Phenotype (%) [2]: 4% and 2% | Total Cell Count [2]: 198 and 150 | Population Apoptotic (%) [3]: 79% and 88% | Population Fragmented Nuclei (%) [3]: 19% | Population Healthy Nuclei (%) [3]: 71% and 69% | Population Hoechst High Intensity Objects (%) [3]: 2% | Population Membrane Permeable-Phenotype (%) [3]: 7% and 4% | Population Mitochondria Different-Phenotype (%) [3]: 2% and 4% | Population Mitotic Cells (%) [3]: 20% and 11% | Population Normal (%) [3]: 97% | Population Pyknosed Nuclei (%) [3]: 8% and 10% | Population Tubulin-Different-Phenotype (%) [3]: 2% and 0% | Total Cell Count [3]: 275 and 168 | Population Apoptotic (%) [4]: 90% and 71% | Population Fragmented Nuclei (%) [4]: 24% and 12% | Population Healthy Nuclei (%) [4]: 61% and 83% | Population Hoechst High Intensity Objects (%) [4]: 1% | Population Membrane Permeable-Phenotype (%) [4]: 6% and 4% | Population Mitochondria Different-Phenotype (%) [4]: 4% and 2% | Population Normal (%) [4]: 98% | Population Pyknosed Nuclei (%) [4]: 13% and 3% | Population Tubulin-Different-Phenotype (%) [4]: 2% and 3% | Total Cell Count [4]: 239 and 189 | Population Apoptotic (%) [5]: 74% and 100% | Population Fragmented Nuclei (%) [5]: 18% and 17% | Population Healthy Nuclei (%) [5]: 71% and 70% | Population Hoechst High Intensity Objects (%) [5]: 3% and 2% | Population Membrane Permeable-Phenotype (%) [5]: 6% and 4% | Population Mitochondria Different-Phenotype (%) [5]: 3% | Population Mitotic Cells (%) [5]: 25% and 0% | Population Normal (%) [5]: 96% and 97% | Population Pyknosed Nuclei (%) [5]: 10% and 11% | Population Tubulin-Different-Phenotype (%) [5]: 1% and 2% | Total Cell Count [5]: 401 and 205 | Population Apoptotic (%) [6]: 81% and 100% | Population Fragmented Nuclei (%) [6]: 19% and 12% | Population Healthy Nuclei (%) [6]: 73% and 80% | Population Hoechst High Intensity Objects (%) [6]: 2% and 1% | Population Membrane Permeable-Phenotype (%) [6]: 6% and 4% | Population Mitochondria Different-Phenotype (%) [6]: 2% and 1% | Population Mitotic Cells (%) [6]: 18% and 0% | Population Normal (%) [6]: 97% and 98% | Population Pyknosed Nuclei (%) [6]: 7% | Population Tubulin-Different-Phenotype (%) [6]: 4% and 1% | Total Cell Count [6]: 311 and 279
